What was measured:
[1] = system: Rattus norvegicus; experiment: Antiinflammatory activity in Wistar rat assessed as inhibition of carrageenan-induced paw edema at 200 mg/kg, po administered 30 mins prior challenge measured after 3 hrs relative to placebo-control; format: functional
Outline: (§1)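 Fasted male Wistar rats, eight per group, dosed orally with 200 mg/kg as a saline-Tween 80 suspension (10 mL/kg), or placebo. After 30 min, 0.1 cm³ of 1% carrageenan in distilled water was injected into the left hind paw plantar surface. Paw volume was read by mercury displacement then and 3 h later. Mean volume increase was compared with placebo as percent inhibition.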

[2] = system: Rattus norvegicus; experiment: Toxicity in carrageenan-induced Wistar rat assessed as increase in paw edema at 200 mg/kg, po administered 30 mins prior challenge measured after 3 hrs relative to placebo-control; format: organism-based; parameters: dose 200 mg/kg, route oral; details: in vivo; outline: as §1

SMILES | inhibition in vivo at 200 mg/kg [1] [%] | Activity [2]
COC(=O)c1cc(-c2cc3c(n2-c2ccccc2)CCc2ccccc2-3)ccc1O | 21.7 | Toxic
O=C(O)c1cc(-c2cc3c(n2-c2ccccc2)CCc2ccccc2-3)ccc1O | 37.5 | –
O=C(O)c1cc(-c2cc3c(n2-c2ccccc2)CCCC3)ccc1O | 25.8 | –
CCCCn1c(-c2ccc(O)c(C(=O)O)c2)cc2c1CCCC2 | 41 | –
COC(=O)c1cc(-c2cc3c(o2)CCCC3)ccc1O | 9.8 | Toxic
O=C(O)c1cc(-c2cc3c(o2)CCCC3)ccc1O | 21.5 | –
O=C(O)c1cc(-n2c(-c3ccccc3)cc3c2CCCC3)ccc1O | 64 | –
CC(=O)Oc1ccccc1C(=O)O [ASPIRIN] | 65.3 | –
O=C(O)c1cc(-n2c(-c3ccccc3)cc3c2CCc2ccccc2-3)ccc1O [FENDOSAL] | 64.2 | –

Reference: ChEMBL document CHEMBL3244269, “Synthesis of carboxyarylindoles and benzofurans as nonsteroidal antiinflammatory agents” (J Med Chem, 1977)
